Active and inactive are the calls of the source. The calls are words filed in the database; no cut-off is given here.
Assays:
U-251 = assay: Antiproliferative activity against human U251 cells assessed as cell growth inhibition after 48 hrs by sulforhodamine B assay; format: functional; settings: U-251, 48 h
Procedure, shortened: (§1)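 Human tumour lines and HaCaT normal keratinocytes in 96-well plates, exposed to compound in DMSO/RPMI (final DMSO 0.2%) for 48 h at 37 °C, 5% CO2. Cells were fixed with 50% trichloroacetic acid at time zero and after treatment. Protein was stained with sulforhodamine B and read at 540 nm. TGI (total growth inhibition) was derived by non-linear regression from triplicate runs.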

HaCaT = assay: Cytotoxicity against human HaCaT cells assessed as cell growth inhibition after 48 hrs by sulforhodamine B assay; format: cell-based; procedure, shortened: as §1
MCF7 [1] = assay: Antiproliferative activity against human MCF7 cells assessed as cell growth inhibition after 48 hrs by sulforhodamine B assay; format: functional; settings: MCF7, 48 h; procedure, shortened: as §1
786-0 [2] = assay: Antiproliferative activity against human 786-0 cells assessed as cell growth inhibition after 48 hrs by sulforhodamine B assay; format: functional; settings: 786-0, 48 h; procedure, shortened: as §1
OVCAR-3 [3] = assay: Antiproliferative activity against human OVCAR3 cells assessed as cell growth inhibition after 48 hrs by sulforhodamine B assay; format: functional; settings: OVCAR-3, 48 h; procedure, shortened: as §1
NCI/ADR-RES [4] = assay: Antiproliferative activity against human NCI/ADR-RES cells assessed as cell growth inhibition after 48 hrs by sulforhodamine B assay; format: functional; procedure, shortened: as §1
NCI-H460 = assay: Antiproliferative activity against human NCI-H460 cells assessed as cell growth inhibition after 48 hrs by sulforhodamine B assay; format: functional; settings: NCI-H460, 48 h; procedure, shortened: as §1
HT-29 [5] = assay: Antiproliferative activity against human HT-29 cells assessed as cell growth inhibition after 48 hrs by sulforhodamine B assay; format: functional; settings: HT-29, 48 h; procedure, shortened: as §1
PC-3 [6] = assay: Antiproliferative activity against human PC3 cells assessed as cell growth inhibition after 48 hrs by sulforhodamine B assay; format: functional; settings: PC-3, 48 h; procedure, shortened: as §1
UACC-62 [7] = assay: Antiproliferative activity against human UACC62 cells assessed as cell growth inhibition after 48 hrs by sulforhodamine B assay; format: functional; settings: UACC-62, 48 h; procedure, shortened: as §1
HT-29 [8] = assay: Antiproliferative activity against human HT-29 cells at 25 uM after 48 hrs by sulforhodamine B assay; format: functional, cell-based
Procedure, shortened: (§2)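 Growth-inhibition profile of each tumour line at a single compound concentration of 25 μM. Cells were treated in DMSO/RPMI (final DMSO 0.2%) for 48 h at 37 °C, 5% CO2. Cells were fixed with 50% TCA before and after exposure. Cellular protein was quantified by sulforhodamine B staining at 540 nm.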

786-0 [9] = assay: Antiproliferative activity against human 786-0 cells at 25 uM after 48 hrs by sulforhodamine B assay; format: functional, cell-based; procedure, shortened: as §2
OVCAR-3 [10] = assay: Antiproliferative activity against human OVCAR3 cells at 25 uM after 48 hrs by sulforhodamine B assay; format: functional, cell-based; procedure, shortened: as §2
PC-3 [11] = assay: Antiproliferative activity against human PC3 cells at 25 uM after 48 hrs by sulforhodamine B assay; format: functional, cell-based; procedure, shortened: as §2
NCI/ADR-RES [12] = assay: Antiproliferative activity against human NCI/ADR-RES cells at 25 uM after 48 hrs by sulforhodamine B assay; format: functional, cell-based; procedure, shortened: as §2
UACC-62 [13] = assay: Antiproliferative activity against human UACC62 cells at 25 uM after 48 hrs by sulforhodamine B assay; format: functional, cell-based; procedure, shortened: as §2
MCF7 [14] = assay: Antiproliferative activity against human MCF7 cells at 25 uM after 48 hrs by sulforhodamine B assay; format: functional, cell-based; procedure, shortened: as §2
[15] = Selectivity index, ratio of TGI for human HaCaT cells to TGI for human U251 cells; format: toxicity; settings: HaCaT cells and U251 cells, read-out: Selectivity Index

Structure (SMILES) | TGI (U-251) | TGI (HaCaT) | TGI (MCF7 [1]) | TGI (786-0 [2]) | TGI (OVCAR-3 [3]) | TGI (NCI/ADR-RES [4]) | TGI (NCI-H460) | TGI (HT-29 [5]) | TGI (PC-3 [6]) | TGI (UACC-62 [7]) | Activity (HT-29 [8]) | Activity (786-0 [9]) | Activity (OVCAR-3 [10]) | Activity (PC-3 [11]) | Activity (NCI/ADR-RES [12]) | Activity (UACC-62 [13]) | Activity (MCF7 [14]) | selectivity ratio [15]
C=C(C)[C@@H]1CC=C(Cn2cc(COc3ccc(C4NC(=O)NC(C)=C4C(=O)OCC)cc3)nn2)CC1 (stereo not given in full) | 12.4 µM | 165.69 µM | 43.1 µM | 97.1 µM | 6.9 µM | > 100 µM | > 100 µM | 77.1 µM | 92.2 µM | 19.2 µM |  |  |  |  |  |  |  | 
C=C(C)[C@@H]1CC=C(Cn2cc(COc3ccc(C4NC(=O)NC(C)=C4C(C)=O)cc3)nn2)CC1 (stereo not given in full) | 20 µM | 44.47 µM | 29 µM | 23.3 µM | 32.6 µM | > 100 µM | 78.2 µM | 62.6 µM | 49.3 µM | 20.5 µM |  |  |  |  |  |  |  | 
C=C(C)[C@@H]1CC=C(Cn2cc(COc3ccc(C4NC(=O)NC(C)=C4C(C)=O)cc3OC)nn2)CC1 (stereo not given in full) | 77.9 µM | 147.92 µM | 53.3 µM | 88.1 µM | 48 µM | 80.2 µM | > 100 µM | 95 µM | 85.7 µM | 3.83 µM |  |  |  |  |  |  |  | 
CCOC(=O)C1=C(C)NC(=S)NC1c1cccc(O)c1 (stereo not given) |  |  |  |  |  |  |  |  |  |  | Active | Active | Active | Active | Active | Active | Active | 
C=C(C)[C@@H]1CC=C(Cn2cc(COc3ccc(C4NC(=O)NC(C)=C4C(=O)OCC)cc3OC)nn2)CC1 (stereo not given in full) | 11.3 µM | 75.76 µM | 82.5 µM | 87.3 µM | 53.8 µM | > 100 µM | > 100 µM | > 100 µM | 54.4 µM | 26.7 µM |  |  |  |  |  |  |  | 
C=C(C)[C@@H]1CC=C(Cn2cc(COc3cccc(C4NC(=O)NC(C)=C4C(=O)OCC)c3)nn2)CC1 (stereo not given in full) | 12.2 µM | 507.82 µM | 42.5 µM | 39.7 µM | 18.4 µM | > 100 µM | > 100 µM | 73.4 µM | > 100 µM | 22.9 µM |  |  |  |  |  |  |  | 41.7
C=C(C)[C@@H]1CC=C(Cn2cc(COc3cccc(C4NC(=O)NC(C)=C4C(C)=O)c3)nn2)CC1 (stereo not given in full) | 30.5 µM | 115.66 µM | 43 µM | 44.1 µM | 13.3 µM | > 100 µM | > 100 µM | 86.2 µM | 49.8 µM | 31.6 µM |  |  |  |  |  |  |  | 
C=C(C)[C@@H]1CC=C(Cn2cc(COc3cc(C4NC(=O)NC(C)=C4C(C)=O)ccc3OC)nn2)CC1 (stereo not given in full) | > 100 µM | 486.19 µM | > 100 µM | > 100 µM | > 100 µM | 84.9 µM | > 100 µM | 96 µM | > 100 µM | > 100 µM |  |  |  |  |  |  |  | 
C=C(C)[C@@H]1CC=C(Cn2cc(COc3cc(C4NC(=O)NC(C)=C4C(=O)OCC)ccc3OC)nn2)CC1 (stereo not given in full) | 98.1 µM | 79.75 µM | > 100 µM | > 100 µM | 13.5 µM | > 100 µM | > 100 µM | > 100 µM | > 100 µM | 37.8 µM |  |  |  |  |  |  |  | 
C=C(C)[C@@H]1CC=C(Cn2cc(COc3cccc(C4NC(=O)NC5=C4C(=O)CC(C)(C)C5)c3)nn2)CC1 (stereo not given in full) | 26 µM | 36.44 µM | 31 µM | > 100 µM | > 100 µM | > 100 µM | 51.6 µM | 49 µM | 21.9 µM | 20.9 µM |  |  |  |  |  |  |  | 
C=C(C)[C@@H]1CC=C(Cn2cc(COc3ccccc3C3NC(=O)NC(C)=C3C(C)=O)nn2)CC1 (stereo not given in full) | 30.2 µM | 29.51 µM | 68.7 µM | 80.3 µM | 34.3 µM | > 100 µM | 83.1 µM | 79.5 µM | 62 µM | 34.2 µM |  |  |  |  |  |  |  | 
C=C(C)[C@@H]1CC=C(Cn2cc(COc3ccccc3C3NC(=O)NC4=C3C(=O)CC(C)(C)C4)nn2)CC1 (stereo not given in full) | 27 µM | 78.72 µM | 45 µM | 26.7 µM | 11.8 µM | > 100 µM | 38.7 µM | 28.9 µM | 21.7 µM | 26.5 µM |  |  |  |  |  |  |  | 
C=C(C)[C@@H]1CC=C(Cn2cc(COc3ccc(C4NC(=O)NC5=C4C(=O)CC(C)(C)C5)cc3)nn2)CC1 (stereo not given in full) | 6.61 µM | 436.18 µM | > 100 µM | 53.2 µM | 29.3 µM | > 100 µM | > 100 µM | > 100 µM | 24 µM | 29.9 µM |  |  |  |  |  |  |  | 66
C=C(C)[C@@H]1CC=C(Cn2cc(COc3ccc(C4NC(=O)NC5=C4C(=O)CC(C)(C)C5)cc3OC)nn2)CC1 (stereo not given in full) | 44 µM | 71.34 µM | 91.9 µM | > 100 µM | 95 µM | > 100 µM | > 100 µM | > 100 µM | > 100 µM | 86.2 µM |  |  |  |  |  |  |  | 
COc1cccc2c1C(=O)c1c(O)c3c(c(O)c1C2=O)C[C@@](O)(C(=O)CO)C[C@@H]3O[C@H]1C[C@H](N)[C@H](O)[C@H](C)O1 [DOXORUBICIN] | 0.09 µM | 1.47 µM | 0.99 µM | 0.02 µM | 0.04 µM | 0.78 µM | 0.46 µM | 0.88 µM | 15.7 µM | 1.66 µM |  |  |  |  |  |  |  | 
C=C(C)[C@@H]1CC=C(Cn2cc(COc3cc(C4NC(=O)NC5=C4C(=O)CC(C)(C)C5)ccc3OC)nn2)CC1 (stereo not given in full) | 8.28 µM | 451.02 µM | 44.8 µM | > 100 µM | > 100 µM | > 100 µM | > 100 µM | > 100 µM | 79.9 µM | 62 µM |  |  |  |  |  |  |  | 54.5
C=C(C)[C@@H]1CC=C(Cn2cc(COc3ccccc3C3NC(=O)NC(C)=C3C(=O)OCC)nn2)CC1 (stereo not given in full) | > 100 µM | 294.37 µM | > 100 µM | > 100 µM | 81.2 µM | > 100 µM | > 100 µM | > 100 µM | > 100 µM | > 100 µM |  |  |  |  |  |  |  | 
